7 compounds from ChEMBL document CHEMBL4706643 (J Med Chem, 2021) can be followed below.

For orientation: IC50 means the point on the concentration scale where inhibition reaches its midpoint.

One data set has as its system Hepatitis B virus. Briefly: Antiviral activity against HBV infected in human HepG2-NTCP cells assessed as reduction in HBeAg secretion cells inoculated with virus for 4 hrs at room temperature and 37 degree C for 24 hrs followed inoculum changed with PMM medium for every 2 days until day 5 post infection by ELISA. The class given is functional, organism-based. In general terms: An ELISA detects its analyte on a solid surface through an enzyme-linked reagent.

A short description of data set [1]: Intrinsic clearance in human liver microsomes at 1 uM preincubated for 5 mins followed by NADPH addition and measured upto 60 mins by LC-MS analysis. The class given is ADME, Microsome. The conditions noted are these: read-out: CLH. The method in brief: (§1)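 Human or mouse liver microsomes, final 1 mg/mL in 0.05 M phosphate buffer pH 7.4; compound final 1 μM, preincubated 37 °C 5 min, started with 1 mM NADPH; sampled at 0, 5, 15, 30, 60 min, methanol quench, −20 °C 1 h, centrifuged, supernatant by LC–MS.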
For orientation: Liver microsomes are a subcellular fraction often used to study metabolism.

Data set [2] in a line: Intrinsic clearance in rat liver microsomes at 1 uM preincubated for 5 mins followed by NADPH addition and measured upto 60 mins by LC-MS analysis. The class given is ADME, Microsome. The conditions noted are these: time 65 min, read-out: CLH.
Data set [3] is described as follows: Intrinsic clearance in mouse liver microsomes at 1 uM preincubated for 5 mins followed by NADPH addition and measured upto 60 mins by LC-MS analysis. In kind it is ADME, Microsome. Particulars: read-out: CLH; call rule not given here. The method in brief: as §1
Data set [4] deals with T1, Hepatic sodium/bile acid cotransporter (Homo sapiens, UniProt Q14973).
T1 sequence (Q14973 whole entry): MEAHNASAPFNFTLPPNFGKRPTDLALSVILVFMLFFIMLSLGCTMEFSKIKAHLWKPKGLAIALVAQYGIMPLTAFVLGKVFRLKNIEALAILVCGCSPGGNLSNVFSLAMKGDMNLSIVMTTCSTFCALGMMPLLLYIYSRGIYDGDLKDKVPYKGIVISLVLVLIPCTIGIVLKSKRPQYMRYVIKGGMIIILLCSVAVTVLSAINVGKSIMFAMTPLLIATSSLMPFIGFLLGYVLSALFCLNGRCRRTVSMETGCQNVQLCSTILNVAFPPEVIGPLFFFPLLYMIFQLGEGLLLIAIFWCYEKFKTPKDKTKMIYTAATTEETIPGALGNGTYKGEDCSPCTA
Briefly: Inhibition of human NTCP expressed in human HepG2 cells assessed as decrease in NTCP surface expression at 2 uM incubated for 2 hrs by DAPI staining based analysis. The class given is cell-based. The conditions noted are these: hepg2, 2 h. Put shortly: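 HepG2-NTCP cells treated 2 h with DMSO, compound or TLCA at 2 μM, then immunostained for NTCP to assess cell-surface distribution.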

`CC[C@@H]1NC(=O)[C@H]([C@@H]2O[C@@H](Sc3cccc(NCc4ccccc4)c3)C[C@H]2C)N(C)C(=O)[C@H](C(C)C)N(C)C(=O)[C@H](CC(C)C)N(C)C(=O)[C@H](CC(C)C)N(C)C(=O)[C@@H](C)NC(=O)[C@H](C)NC(=O)[C@H](CC(C)C)N(C)C(=O)[C@H](C(C)C)NC(=O)[C@H](CC(C)C)N(C)C(=O)CN(C)C1=O`: in the data set on Hepatitis B virus, the IC50 was found to be 171 nM. The microsomal CLint at 1 µM in data set [1] came out at 6.1 µL/min/mg; in data set [2], 1.4 µL/min/mg; in data set [3], 2.1 µL/min/mg.

Regarding `CCCCc1ccc(S[C@H]2C[C@@H](C)[C@H]([C@H]3C(=O)N[C@@H](CC)C(=O)N(C)CC(=O)N(C)[C@@H](CC(C)C)C(=O)N[C@@H](C(C)C)C(=O)N(C)[C@@H](CC(C)C)C(=O)N[C@@H](C)C(=O)N[C@H](C)C(=O)N(C)[C@@H](CC(C)C)C(=O)N(C)[C@@H](CC(C)C)C(=O)N(C)[C@@H](C(C)C)C(=O)N3C)O2)cc1`, the IC50 with Hepatitis B virus was 262 nM. Further, the microsomal CLint at 1 µM in data set [1] turned out to be 6.1 µL/min/mg; in data set [2], 4 µL/min/mg; in data set [3], 2.5 µL/min/mg.

As for `C[C@H](CCC(=O)NCCS(=O)(=O)O)[C@H]1CC[C@H]2[C@@H]3CC[C@@H]4C[C@H](O)CC[C@]4(C)[C@H]3CC[C@]12C` [TAUROLITHOCHOLIC ACID], the “inhibition (INH)” value in data set [4] is on record as “Active”.

For the compound `CC[C@@H]1NC(=O)[C@H]([C@@H]2O[C@@H](Sc3cccc(OCc4ccc(F)cc4)c3)C[C@H]2C)N(C)C(=O)[C@H](C(C)C)N(C)C(=O)[C@H](CC(C)C)N(C)C(=O)[C@H](CC(C)C)N(C)C(=O)[C@@H](C)NC(=O)[C@H](C)NC(=O)[C@H](CC(C)C)N(C)C(=O)[C@H](C(C)C)NC(=O)[C@H](CC(C)C)N(C)C(=O)CN(C)C1=O`, the 50% inhibitory concentration (IC50) in the data set with Hepatitis B virus came to 206 nM. In addition, the results for the microsomal CLint at 1 µM in data set [1], in data set [2] and in data set [3] were 7.7 µL/min/mg, 2 µL/min/mg and 0.3 µL/min/mg, respectively.

Regarding `CCOc1cccc(S[C@H]2C[C@@H](C)[C@H]([C@H]3C(=O)N[C@@H](CC)C(=O)N(C)CC(=O)N(C)[C@@H](CC(C)C)C(=O)N[C@@H](C(C)C)C(=O)N(C)[C@@H](CC(C)C)C(=O)N[C@@H](C)C(=O)N[C@H](C)C(=O)N(C)[C@@H](CC(C)C)C(=O)N(C)[C@@H](CC(C)C)C(=O)N(C)[C@@H](C(C)C)C(=O)N3C)O2)c1`, the IC50 in the data set on Hepatitis B virus came to 181 nM. Further, the values for the microsomal CLint at 1 µM in data set [1], in data set [2] and in data set [3] were 18.5 µL/min/mg, 2.3 µL/min/mg and 4 µL/min/mg, respectively.

As to `CC[C@@H]1NC(=O)[C@H]([C@@H]2O[C@@H](Sc3cc(OC)cc(OC)c3)C[C@H]2C)N(C)C(=O)[C@H](C(C)C)N(C)C(=O)[C@H](CC(C)C)N(C)C(=O)[C@H](CC(C)C)N(C)C(=O)[C@@H](C)NC(=O)[C@H](C)NC(=O)[C@H](CC(C)C)N(C)C(=O)[C@H](C(C)C)NC(=O)[C@H](CC(C)C)N(C)C(=O)CN(C)C1=O`, in the data set on Hepatitis B virus, the IC50 is 117 nM. For the same compound, the microsomal CLint at 1 µM was determined as 10.2 µL/min/mg in data set [1], 0.7 µL/min/mg in data set [2] and 5.5 µL/min/mg in data set [3].

In the case of `CC[C@@H]1NC(=O)[C@H]([C@@H]2O[C@@H](Sc3ccc(Cl)c(OC)c3)C[C@H]2C)N(C)C(=O)[C@H](C(C)C)N(C)C(=O)[C@H](CC(C)C)N(C)C(=O)[C@H](CC(C)C)N(C)C(=O)[C@@H](C)NC(=O)[C@H](C)NC(=O)[C@H](CC(C)C)N(C)C(=O)[C@H](C(C)C)NC(=O)[C@H](CC(C)C)N(C)C(=O)CN(C)C1=O`, the IC50 with Hepatitis B virus worked out at 101 nM. Further, the microsomal CLint at 1 µM in data set [1] was determined as 14.8 µL/min/mg; in data set [2], 2 µL/min/mg; in data set [3], 3.3 µL/min/mg.
